The nature of this series: Toxicity liver stage against HepG2, at 10uM. Also on record: test concentration 10 uM, cell line HepG2-A16-CD81EGFP. It is filed as cell-based. Particulars: human, HepG2-A16-CD81EGFP cells; read-out: INHIBITION
The essentials: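 Uninfected HepG2-A16-CD81EGFP cells, 3 × 10^3 per well, 1536-well, plated on prespotted compound at 10 μM final, parasite-free screening media added to match infected plates; puromycin 10 μM positive, DMSO 0.5% negative; run in parallel with 48 h PbLuc assay at 37 °C, 5% CO2; viability by CellTiter-Glo luminescence, normalized to controls.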
Regarding `Cc1ccc(CNC(=O)N(Cc2ccccc2F)C2CC2)cn1`, the cytotoxicity at 10 µM stood at 0.0194%. As for `c1cnn(CCNCc2nnc(C3CC3)o2)c1`, the cytotoxicity at 10 µM is -10.5%. Take `CCc1c(C)nc2ccccc2c1N1CCC(O)CC1`: the cytotoxicity at 10 µM was 0.395%. The same measure for `CCN1CCN(C)C(=O)C12CCN(Cc1ccsc1)CC2`: 1.14%. In the case of `CCc1cn[nH]c1C1CCCN(C(=O)c2cnc(NC(C)C)nc2)C1` (configuration not stated), the cytotoxicity at 10 µM is -13.2%. Under `O=C(NCC1CC1)C1CSCN1S(=O)(=O)c1ccccc1F` (configuration not stated) stands 5.02%; under `O=C1[C@@H]2CC[C@@H](CN(Cc3ccccc3OC(F)F)C2)N1CC1CC1`, -6.17%; under `O=C(CNC(=O)C1(c2ccc(F)cc2F)CCC1)Nc1ccccn1`, -16.5%. The same measure for `Cc1ccc(OC2(C(=O)O)CCN(C/C=C/c3ccco3)CC2)cn1`: -1.64%; for `CCCC1C=CCN1C(=O)c1cc(COc2ccccc2)[nH]n1` (configuration not stated): 9.8%; for `CN1CCN(Cc2cnc3n2CCN(C(=O)c2cscn2)C3)CC1`: -78.2%. As to `CCN(Cc1nc2c(cnn2C)c(=O)[nH]1)c1ccccc1`, the cytotoxicity at 10 µM is -7.36%.

Consider `CCCNC(=O)C1CCN(Cc2csc(C(C)(C)C)n2)CC1`, for which the cytotoxicity at 10 µM was -9.11%. The same measure for `CNc1cc(N2CCCC2CNCc2ccc(Cl)o2)ncn1` (configuration not stated): -11.6%; for `Cc1cc(C(F)(F)F)nc(CNC(=O)CCCN2CCCCC2)n1`: -53.1%; for `CCc1nc(CCn2ccc3nc(OC)c(C#N)cc3c2=O)no1`: 3.57%. On to `CC(=O)N1CCC(NC(=O)Cc2nc3nc(C)cc(C)n3n2)CC1`, for which the cytotoxicity at 10 µM was 8.52%. Under `Cc1ccc(CN2CCn3cc(CN(C)Cc4ccco4)nc3C2)o1` stands -1.09%. Under `COc1cccc(CN(C)C(C)C(=O)Nc2nc(C)c(C)s2)c1` (configuration not stated) stands 9.74%. The same measure for `Cc1nc(CN(C)C2CCN(CCCOc3ccc(F)cc3)C2)no1` (configuration not stated): -8.27%; for `COc1ccc([C@@H]2CN(Cc3cccnc3N)C[C@H]2NC(C)=O)cc1`: 0.0652%; for `Cc1ncccc1C(=O)Nc1cccc(C[S+](C)[O-])c1C` (configuration not stated): 4.08%. In the case of `COC(=O)c1sccc1S(=O)(=O)N1CCC(Oc2ncccc2Cl)CC1`, the cytotoxicity at 10 µM was -16.8%. The same measure for `CCc1ccc(-c2cc(C(F)(F)F)nc(N3CCC(N)CC3)n2)cc1`: 91.5%; for `Nc1cc(C(=O)N2C[C@@H]3CC[C@H]2CN(Cc2cccnc2)C3)ccn1`: 0.624%. The same measure for `CCNC(=O)C1CCN(c2cc(-c3ccccc3F)nc3ccnn23)C1` (configuration not stated): 4.31%; for `CC(C)(C)Oc1ccccc1CNC(=O)C1CCCOC1` (configuration not stated): 0.997%.

In the case of `Cc1nn(C)cc1-c1ccnc(NCCN)n1`, the cytotoxicity at 10 µM is -0.571%. The same measure for `Cc1nc(CSc2nc(=O)ccn2C(C)C)cs1`: 16.4%; for `Cc1cnc(C)c(N2CCCC(C/C=C/c3ccccc3)(C(=O)O)C2)n1` (configuration not stated): 9.42%. Under `CNC(=O)c1cccc(C2CNCCN2C(=O)c2ccn(C)n2)c1` (configuration not stated) stands -4.22%; under `CN(C)C(=O)N1CCn2cc(CNC(=O)CC3CC3)nc2C1`, -80.2%; under `Cc1n[nH]c(C)c1C1CCCN1C(=O)CNC(=O)C(C)(C)C` (configuration not stated), -29%. As to `COc1ccc(C(=O)Nc2c(C(=O)N(C)C)nn(C)c2C)cc1`, the cytotoxicity at 10 µM stood at 6.03%.

`COc1ccc(C(=O)N(C)Cc2c(C)noc2C)cn1`: the cytotoxicity at 10 µM was -12.9%. As for `Cc1nc(C(C)NC(=O)c2cn(Cc3ccc(Cl)cc3)nn2)n[nH]1` (configuration not stated), the cytotoxicity at 10 µM amounted to 10.2%. The same measure for `CCC(CO)N(Cc1ccccc1C)Cc1ccccc1C(=O)O` (configuration not stated): -6.32%; for `CC1CCN(c2ccc(C(=O)N3CCCC3c3nncn3C)cn2)CC1` (configuration not stated): -1.88%; for `CCN(CC1CCCO1)C(=O)Nc1ccc(F)cc1OC` (configuration not stated): -8.98%.

On to `COc1ccc(C(=O)NCCCOC(C)c2ccccc2)c(OC)c1` (configuration not stated), for which the cytotoxicity at 10 µM is -17.3%. Under `Cc1ccnc(C(NC(=O)c2ncoc2C)C2CC2)n1` (configuration not stated) stands 12.7%; under `Cc1ccc(S(=O)(=O)N2CC[C@@H]3C[C@H](NC(=O)c4[nH]ncc4Br)[C@@H]32)cc1`, 4.49%; under `Cc1ccc(C(=O)N2CCC(c3n[nH]c(C4CC4)n3)CC2)cc1F`, -5.5%. The same measure for `COCCNC(=O)c1nc2c(s1)CCCN2c1ccc(C)nn1`: 8.33%; for `CCC(C)NC(=O)CS(=O)(=O)Cc1ccccc1Cl` (configuration not stated): 3.79%. The same measure for `CN1CCN(C2CCN(C(C(N)=O)c3ccccc3)CC2)C1=O` (configuration not stated): -4.29%; for `Cc1cc(C(=O)NC2CCC3(CCC(=O)N3C)CC2)no1` (configuration not stated): -0.361%; for `COc1cc(C(=O)N2CCCS2(=O)=O)cc(Cl)c1OC`: 2.31%.

Regarding `Cc1nc[nH]c1CN1C[C@H]2CC[C@@H](C1)N(C(=O)CCn1cncn1)C2`, the cytotoxicity at 10 µM was found to be 1.15%. Under `OC1(CN2CCCC2)CCCN(Cc2cnc(-c3ccco3)nc2)C1` (configuration not stated) stands -6.84%; under `CC(C)Cc1cc(CNC(=O)c2ccccc2C2CCNC2)no1` (configuration not stated), -45.5%; under `c1ccc2nc(N3CCCC3c3nnc4n3CCCCC4)cnc2c1` (configuration not stated), -1.63%. In the case of `Clc1cc(CN2CCCN3CCCC3C2)c2ncccc2c1` (configuration not stated), the cytotoxicity at 10 µM came out at 19.5%. Under `CCc1[nH]ncc1C(=O)N1CCCC(n2cncn2)C1` (configuration not stated) stands -18.9%; under `CNC(=O)CN1CCc2c(CNc3nccs3)n[nH]c2C1`, 3.25%; under `COc1ccc(C2CNCCN2C(=O)c2nccc3ccccc23)cc1` (configuration not stated), 4.1%. The same measure for `Cc1cc(NC(=O)CN2CCN(c3nccs3)C(C)C2)no1` (configuration not stated): -9.66%; for `CN(C)c1ccc(CN2CCC(C(O)Cc3ccccc3)CC2)cn1` (configuration not stated): -1.29%; for `O=C(NS(=O)(=O)c1cccnc1)C1CC(c2ccccc2)=NO1` (configuration not stated): -8.87%. Under `O=C(NCCNc1ccc(C(F)(F)F)cn1)c1cc(Cl)ccc1F` stands -8.27%. `CSc1nccc(NCc2cc3n(n2)CCCN(S(C)(=O)=O)C3)n1`: the cytotoxicity at 10 µM is 3.25%. Under `Nc1nccnc1C1CN(C(=O)c2ccc3c(c2)OCO3)CCO1` (configuration not stated) stands -23.7%. Under `CN(C)CCN(C)C(=O)Cn1cccc2cc(-c3ccc(F)cc3)nc1-2` stands -24.4%. Under `CCCc1c(C(=O)N2CCN(c3cnccn3)CC2)cnn1C` stands 9.77%; under `O=C(c1ccoc1)N1CC[C@@H]2O[C@@H](COCc3ccccn3)CC[C@@H]21`, -71.1%. As to `CC(c1ccncc1)N(CCN(C)C)C(=O)Nc1ccc(Cl)cc1` (configuration not stated), the cytotoxicity at 10 µM is 8.88%. Under `c1ccc(C2CN(CCc3ccncc3)CCO2)cc1` (configuration not stated) stands -8.85%. The same measure for `COCCN(Cc1sccc1C)C(=O)C1CCN(C(C)C)CC1`: -2.72%; for `Cc1cc(C2CCCN2C(=O)NCc2c(C)cc(C)[nH]c2=O)on1` (configuration not stated): -9.54%. The same measure for `Cc1nc(CN(C)C2CCN(Cc3cccc(F)c3)C2)no1` (configuration not stated): -15%; for `Nc1nc(N2CCCC(COc3ccc(F)cc3)C2)c2nc[nH]c2n1` (configuration not stated): 2.11%. As to `COC(=O)COc1nc(CC(C)C)c2c(c1C#N)CCCC2`, the cytotoxicity at 10 µM came to 21.5%.

In the case of `CCc1nc(C2CCCN(c3ncccn3)C2)no1` (configuration not stated), the cytotoxicity at 10 µM was -0.996%. As for `CCCC(O)CN1CCC(=O)N(CCOC)Cc2ccccc21` (configuration not stated), the cytotoxicity at 10 µM stood at 3.23%. The same measure for `CSc1nc(C2CC2)nc(C)c1C(=O)NCc1ccco1`: 5.25%. The same measure for `Cn1cc(CNC2CCC(O)CC2)c(-c2cc3ccccc3o2)n1` (configuration not stated): -48%; for `O=c1ncn(-c2ccccc2F)c2ncccc12`: -2.26%. Under `COCc1nnc(C(=O)N(C)Cc2cnc3ccccn23)o1` stands 1.69%; under `CCn1c(CN2CCC(O)(c3ccc4c(c3)OCO4)CC2)cnc1SC`, 6.96%. Consider `CCN(C(C)=O)C(c1ccc(Cl)cc1)c1ccccn1` (configuration not stated), for which the cytotoxicity at 10 µM was -4.29%. The same measure for `COC(=O)CCNC(=O)c1c[nH]cc1-c1ccccc1OC`: 6.17%. The same measure for `CN(C)CC(=O)N1CCOC2(CCCN(c3ncccc3F)C2)C1` (configuration not stated): -9.84%. With `COc1cccnc1NC(=O)c1ccc(COCC(F)(F)F)cc1`, the cytotoxicity at 10 µM was -2.4%. Under `Cc1oc(NC(=O)C(C)N2CCN(C(C)(C)CO)CC2)c(C#N)c1C` (configuration not stated) stands -3.62%. The same measure for `Cc1ccccc1C1CN(c2cnn(C)c(=O)c2Cl)CCO1` (configuration not stated): -19.4%; for `CCOc1cncc(N2CCN(c3ccccc3F)CC2)n1`: -0.0195%; for `CCNC(=O)c1ccc(NC(=O)N(C)Cc2cccn2C)c(C)c1`: -0.132%. Under `CCS(=O)(=O)CC(=O)Nc1ccc2oc(C3CC3)nc2c1` stands -5.4%.

Consider `CCC(CNC(=O)c1cccc(S(=O)(=O)NC)c1)N1CCCC1` (configuration not stated), for which the cytotoxicity at 10 µM is -4.18%. Under `Cc1csc(N2CCN(Cc3cnc4c(c3)c(C)nn4C)CC2)n1` stands -0.54%; under `CC1CCCN(CCNC(=O)c2ccn(-c3ccccc3)n2)C1` (configuration not stated), -3.81%; under `CN(c1ccncn1)C1CC2(CCN(C(=O)c3cncs3)C2)C1` (configuration not stated), -8.13%.

Consider `COCCc1noc(CN(C)c2nc(C)nc(C)c2C)n1`, for which the cytotoxicity at 10 µM worked out at 4.24%. Under `CCc1cc(C(=O)N2CCc3c(ncn3CCc3ccccc3)C2)[nH]n1` stands -3.64%; under `CC(=O)CSc1sc2c(O)cc(=O)[nH]c2c1C(N)=O`, -3.48%; under `CN(C)C(=O)CO[C@H]1CO[C@@]2(CCN(S(C)(=O)=O)C2)C1`, -106%.

Turning to `O=C(O)c1csc(S(=O)(=O)N2CCN(Cc3ccc(Cl)cc3)CC2)c1`, the cytotoxicity at 10 µM was 4%.

Source of the values: ChEMBL document CHEMBL4513216, “Probing the Open Global Health Chemical Diversity Library for Multistage-Active Starting Points for Next-Generation Antimalarials” (ACS Infect Dis, 2020).
